Assay results of several laboratories.
Read-out: metabolic stability

Cc1ccc(F)c2cc(C(=O)N[C@@H]3CCC[C@H](N4CCOCC4)C3)[nH]c12
scaled CLint (mouse, hepatocytes; 0.5 µM, 1 h): 2170 mL/min/kg

Cc1cc(Cl)c(Cl)cc1NC(=O)c1cc([N+](=O)[O-])c(N2CCNCC2)cc1Cl
scaled CLint (CD-1 mouse, liver microsomes; 1 µM, 1 h, pH 7.4): 25 mL/min/kg

CC(=O)N(C)C1CCN(c2cc(F)cc(NC(=O)c3cc4c(F)ccc(C)c4[nH]3)c2)C1 (centres unmarked)
scaled CLint (mouse, hepatocytes; 0.5 µM, 1 h): 239 mL/min/kg

CO[C@@H](C[C@H]1C(C)=CC[C@@H]2[C@]3(C)C[C@H](O[C@@H]4O[C@@H](C)[C@H](OC(=O)c5cccc(O)c5)[C@@H](O[C@@H]5O[C@H](CO)[C@@H](O)[C@H](O)[C@H]5NC(C)=O)[C@H]4O)[C@@H](O)C(C)(C)[C@H]3CC[C@]21C)[C@H](N)C(=O)O
hepatocyte CLint (mouse, hepatocytes; 1 µM): 4.69 µL/min/10⁶ cells

N#Cc1ccccc1-c1nc(N2CCC(c3ccccn3)C2)c2ccccc2n1 (centres unmarked)
microsomal CLint (mouse, liver microsomes): 717 µL/min/mg

CN[C@@H]1CCCN(c2ccc(Nc3cc(NC4CC4)n4ncc(C#N)c4n3)cc2NC(C)=O)C1
scaled CLint (male CD-1 mouse, hepatocytes; 1 µM, serum-free): 162 mL/min/kg

O=C(Nc1cncc(-c2nc3ccccc3s2)c1)c1cc([N+](=O)[O-])c(N2CCNCC2)cc1Cl
scaled CLint (CD-1 mouse, liver microsomes; 1 µM, 1 h, pH 7.4): 10 mL/min/kg

c1ccc(-c2nc(NCc3nccs3)c3ccccc3n2)nc1
microsomal CLint (mouse, liver microsomes): 224 µL/min/mg

CC(=O)Nc1cc(Nc2cc(NC3CC3)n3ncc(C#N)c3n2)ccc1N1CCC[C@H](O)C1
scaled CLint (male CD-1 mouse, hepatocytes; 1 µM, serum-free): 511 mL/min/kg

O=C(Nc1ccc(Cl)c(Cl)c1)c1ccc(N2CCNCC2)c([N+](=O)[O-])c1
scaled CLint (CD-1 mouse, liver microsomes; 1 µM, 1 h, pH 7.4): 12 mL/min/kg

c1ccc(-c2nc(Nc3ccn4nccc4c3)c3ccccc3n2)nc1
microsomal CLint (mouse, liver microsomes): 325 µL/min/mg
